Active and inactive are the calls of the source. No cut-off for these calls is given here.
Tests used:
RKO [1] = assay: Cell cycle arrest in human RKO cells assessed as accumulation at G1/G0 phase at 25 uM after 24 hrs in presence of oxaliplatin propidium iodide staining based flow cytometry (reference value: 44.3%); assay type: functional
Method in brief: (§1)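 HCT116 and RKO cells were treated with compound alone or with oxaliplatin for 24 h before harvest. Cells were stained with propidium iodide, and DNA content was analysed by flow cytometry. Cell-cycle phase populations, including sub-G1, are given as percentages.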

RKO [2] = assay: Induction of apoptosis in human RKO cells assessed as late apoptotic cells at 50 uM after 24 hrs by Annexin V/propidium iodide staining based flow cytometry (reference value: 7.42%); assay type: functional
Cytochrome P450 2C9 = Cytochrome P450 2C9 (Homo sapiens, UniProt P11712); assay: Inhibition of CYP2C9 in human liver microsomes assessed as reduction in tolbutamide 4-hydroxylation by tandem mass spectrometry analysis; assay type: ADME
Chain of Cytochrome P450 2C9 (P11712 whole entry): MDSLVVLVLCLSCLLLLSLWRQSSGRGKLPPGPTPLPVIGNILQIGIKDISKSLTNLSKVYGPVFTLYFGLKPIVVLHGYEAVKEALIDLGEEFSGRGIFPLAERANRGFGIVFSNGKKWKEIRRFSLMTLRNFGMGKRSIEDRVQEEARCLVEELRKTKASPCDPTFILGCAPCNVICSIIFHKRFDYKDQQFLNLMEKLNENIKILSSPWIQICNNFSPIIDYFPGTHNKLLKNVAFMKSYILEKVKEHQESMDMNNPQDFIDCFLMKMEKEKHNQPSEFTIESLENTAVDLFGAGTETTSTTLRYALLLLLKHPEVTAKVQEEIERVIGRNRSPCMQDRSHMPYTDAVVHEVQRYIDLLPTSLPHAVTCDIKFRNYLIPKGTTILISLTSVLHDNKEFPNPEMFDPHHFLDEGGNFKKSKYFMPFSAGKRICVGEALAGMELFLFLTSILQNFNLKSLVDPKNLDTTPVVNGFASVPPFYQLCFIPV
Method in brief: (§2)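 Pooled human liver microsomes incubated with compound at 0–50 μM final; CYP probe activities (phenacetin O-deethylation for 1A2, tolbutamide 4-hydroxylation for 2C9, omeprazole hydroxylation for 2C19, dextromethorphan O-demethylation for 2D6) run as a cocktail incubation and quantified by tandem MS; duplicates; IC50 derived.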

HCT-116 [3] = assay: Induction of apoptosis in human HCT116 cells assessed as late apoptotic cells at 25 uM after 24 hrs by Annexin V/propidium iodide staining based flow cytometry (reference value: 8.36%); assay type: functional
RKO [4] = assay: Cell cycle arrest in human RKO cells assessed as accumulation at G2/M phase at 25 uM after 24 hrs propidium iodide staining based flow cytometry (reference value: 23.3%); assay type: functional; method in brief: as §1
HCT-116 [5] = assay: Induction of apoptosis in human HCT116 cells assessed as live cells at 25 uM after 24 hrs by Annexin V/propidium iodide staining based flow cytometry (reference value: 84.4%); assay type: functional
RKO [6] = assay: Cell cycle arrest in human RKO cells assessed as accumulation at G2/M phase at 25 uM after 24 hrs in presence of oxaliplatin propidium iodide staining based flow cytometry (reference value: 39.2%); assay type: functional; method in brief: as §1
RKO [7] = assay: Induction of apoptosis in human RKO cells assessed as necrotic cells at 25 uM after 24 hrs in presence of oxaliplatin by Annexin V/propidium iodide staining based flow cytometry (reference value: 0.22%); assay type: functional
[8] = AUCt in rat at 5 mg/kg, iv; assay type: ADME, organism-based; settings: in vivo
Method in brief: (§3)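 Male rats given a single dose, 5 mg/kg intravenously or 10 mg/kg orally. Plasma PK parameters were reported as mean ± SD: AUCt, AUC∞, Cmax, Tmax, T1/2, CL, Vss and oral bioavailability F.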

HCT-116 [9] = assay: Induction of apoptosis in human HCT116 cells assessed as live cells at 10 uM after 24 hrs by Annexin V/propidium iodide staining based flow cytometry (reference value: 84.4%); assay type: functional
[10] = Metabolic stability in rat liver microsomes assessed as parent compound remaining after 30 mins by LC-MS/MS analysis; assay type: ADME, Microsome; settings: read-out: Stability
Cytochrome P450 2C19 = Cytochrome P450 2C19 (Homo sapiens, UniProt P33261); assay: Inhibition of CYP2C19 in human liver microsomes assessed as reduction in omeprazole hydroxylation by tandem mass spectrometry analysis; assay type: ADME; method in brief: as §2
Chain of Cytochrome P450 2C19 (P33261 whole entry): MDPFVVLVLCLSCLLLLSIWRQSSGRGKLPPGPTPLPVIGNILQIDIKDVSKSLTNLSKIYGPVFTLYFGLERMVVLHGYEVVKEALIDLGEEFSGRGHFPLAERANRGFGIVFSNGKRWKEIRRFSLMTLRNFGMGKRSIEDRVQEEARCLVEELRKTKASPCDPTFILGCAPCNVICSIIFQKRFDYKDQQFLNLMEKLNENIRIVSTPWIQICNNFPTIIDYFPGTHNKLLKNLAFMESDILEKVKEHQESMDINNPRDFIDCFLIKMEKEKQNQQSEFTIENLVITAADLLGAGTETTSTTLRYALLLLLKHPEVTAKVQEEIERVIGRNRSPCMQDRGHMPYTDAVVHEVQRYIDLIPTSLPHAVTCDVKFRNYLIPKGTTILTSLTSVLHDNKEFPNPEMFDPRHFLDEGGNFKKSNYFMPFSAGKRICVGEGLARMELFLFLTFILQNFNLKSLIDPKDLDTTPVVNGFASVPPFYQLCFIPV

[11] = Half life in human liver microsomes at 1 uM preincubated for 5 mins followed by NADPH/UDPGA addition by LC-MS/MS analysis; assay type: ADME, Microsome
Method in brief: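 Pooled human liver microsomes (1.0 mg/mL) were preincubated with substrate (1 μM) at 37 °C for 5 min. NADPH and UDPGA were added and samples taken at 10, 20, 40 and 60 min. Reactions were quenched with acetonitrile, centrifuged, and the supernatant quantified by LC-MS/MS. Buspirone served as positive control.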

RKO [12] = assay: Cell cycle arrest in human RKO cells assessed as accumulation at G1/G0 phase at 10 uM after 24 hrs propidium iodide staining based flow cytometry (reference value: 39.9%); assay type: functional; method in brief: as §1
Mast cell = assay: Inhibition of degranulation in IgE-labeled bone marrow-derived mast cells (unknown origin) assessed as reduction in beta-hexosaminidase release preincubated for 1 hr followed by HSA stimulation and measured after 15 mins; assay type: functional, cell-based
RKO [13] = assay: Induction of apoptosis in human RKO cells assessed as necrotic cells at 10 uM after 24 hrs by Annexin V/propidium iodide staining based flow cytometry (reference value: 0.56%); assay type: functional
[14] = molecular target: Cellular tumor antigen p53 (Homo sapiens) (UniProt P04637); assay: Induction of p53 phosphorylation at Ser-15 residue in human RKO cells after 24 hrs by Western blot analysis; assay type: cell-based
Chain of Cellular tumor antigen p53 (Homo sapiens) (P04637 whole entry, looked up): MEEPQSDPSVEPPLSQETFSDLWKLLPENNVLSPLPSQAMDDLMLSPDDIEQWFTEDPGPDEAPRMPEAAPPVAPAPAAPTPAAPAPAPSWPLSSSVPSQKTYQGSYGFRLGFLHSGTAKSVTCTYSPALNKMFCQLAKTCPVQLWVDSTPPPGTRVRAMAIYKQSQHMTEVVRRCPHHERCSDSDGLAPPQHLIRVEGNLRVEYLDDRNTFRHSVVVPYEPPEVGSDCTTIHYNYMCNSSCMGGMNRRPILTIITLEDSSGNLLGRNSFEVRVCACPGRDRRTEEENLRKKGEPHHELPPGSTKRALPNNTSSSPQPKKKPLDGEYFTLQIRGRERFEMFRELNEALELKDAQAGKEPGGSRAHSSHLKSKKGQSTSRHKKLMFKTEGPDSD
Method in brief: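 HCT116 and RKO cells given a range of compound doses for 24 h; lysates probed by Western blot for apoptosis-related proteins (p53, BAX, BCLxL).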

Cytochrome P450 1A2 = Cytochrome P450 1A2 (Homo sapiens, UniProt P05177); assay: Inhibition of CYP1A2 in human liver microsomes assessed as reduction in phenacetin-O-deethylation by tandem mass spectrometry analysis; assay type: ADME; method in brief: as §2
Chain of Cytochrome P450 1A2 (P05177 whole entry): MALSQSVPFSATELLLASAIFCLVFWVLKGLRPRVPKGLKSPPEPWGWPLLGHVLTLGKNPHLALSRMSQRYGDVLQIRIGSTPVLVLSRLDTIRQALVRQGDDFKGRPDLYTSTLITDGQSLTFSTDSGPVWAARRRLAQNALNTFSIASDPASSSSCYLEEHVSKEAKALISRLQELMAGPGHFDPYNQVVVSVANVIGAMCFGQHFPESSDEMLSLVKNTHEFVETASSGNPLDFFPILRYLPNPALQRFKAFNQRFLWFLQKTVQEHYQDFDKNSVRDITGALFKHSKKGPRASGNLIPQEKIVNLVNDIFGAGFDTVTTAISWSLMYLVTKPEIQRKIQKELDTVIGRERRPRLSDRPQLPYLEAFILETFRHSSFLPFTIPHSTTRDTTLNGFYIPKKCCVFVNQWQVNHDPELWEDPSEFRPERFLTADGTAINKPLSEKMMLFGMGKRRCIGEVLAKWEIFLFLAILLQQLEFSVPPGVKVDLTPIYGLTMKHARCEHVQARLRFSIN

[15] = molecular target: [Pyruvate dehydrogenase (acetyl-transferring)] kinase isozyme 4, mitochondrial (Homo sapiens, UniProt Q16654); assay: Inhibition of PDK4 (unknown origin)
Chain of [Pyruvate dehydrogenase (acetyl-transferring)] kinase isozyme 4, mitochondrial (Q16654 whole entry): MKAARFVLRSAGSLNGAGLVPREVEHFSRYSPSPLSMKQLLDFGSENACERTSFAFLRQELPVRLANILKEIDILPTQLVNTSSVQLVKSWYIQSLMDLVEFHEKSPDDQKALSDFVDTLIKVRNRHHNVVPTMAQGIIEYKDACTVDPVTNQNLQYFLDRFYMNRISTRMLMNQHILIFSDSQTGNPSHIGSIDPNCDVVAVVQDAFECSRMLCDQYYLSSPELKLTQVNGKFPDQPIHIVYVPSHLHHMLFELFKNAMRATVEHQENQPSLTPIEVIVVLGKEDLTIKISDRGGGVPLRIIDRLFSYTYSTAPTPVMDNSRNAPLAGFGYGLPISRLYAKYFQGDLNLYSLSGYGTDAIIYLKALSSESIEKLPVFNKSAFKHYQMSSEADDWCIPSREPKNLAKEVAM

[16] = Half life in rat at 10 mg/kg, po; assay type: ADME, organism-based; settings: in vivo; method in brief: as §3
HCT-116 [17] = assay: Cell cycle arrest in human HCT116 cells assessed as accumulation at sub-G1 phase at 10 uM after 24 hrs propidium iodide staining based flow cytometry (reference value: 17.8%); assay type: functional; method in brief: as §1
HCT-116 [18] = assay: Cell cycle arrest in human HCT116 cells assessed as accumulation at G1/G0 phase at 50 uM after 24 hrs propidium iodide staining based flow cytometry (reference value: 42%); assay type: functional; method in brief: as §1
HCT-116 [19] = assay: Cell cycle arrest in human HCT116 cells assessed as accumulation at S phase at 50 uM after 24 hrs propidium iodide staining based flow cytometry (reference value: 18%); assay type: functional; method in brief: as §1
[20] = AUC (0 to infinity) in rat at 10 mg/kg, po; assay type: ADME, organism-based; set-up: dose 10 mg/kg, route oral, time infinity; settings: in vivo; method in brief: as §3
RKO [21] = assay: Induction of apoptosis in human RKO cells assessed as live cells at 25 uM after 24 hrs by Annexin V/propidium iodide staining based flow cytometry (reference value: 82.4%); assay type: functional
HFL1 = assay: Cytotoxicity against HFL1 cells; assay type: cell-based; settings: Homo sapiens
RKO [22] = assay: Cell cycle arrest in human RKO cells assessed as accumulation at sub-G1 phase at 50 uM after 24 hrs propidium iodide staining based flow cytometry (reference value: 17.6%); assay type: functional
HCT-116 [23] = assay: Cell cycle arrest in human HCT116 cells assessed as accumulation at G1/G0 phase at 10 uM after 24 hrs propidium iodide staining based flow cytometry (reference value: 42%); assay type: functional; method in brief: as §1
HCT-116 [24] = assay: Induction of apoptosis in human HCT116 cells assessed as early apoptotic cells at 50 uM after 24 hrs by Annexin V/propidium iodide staining based flow cytometry (reference value: 4.36%); assay type: functional
HCT-116 [25] = assay: Antiproliferative activity against human HCT116 cells up to 50 uM up to 72 hrs by CCK8 assay; assay type: functional, cell-based
Method in brief: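 HCT116 and RKO cells were treated with compound alone or with oxaliplatin and grown for 0–72 h. Viability was read by CCK-8 colorimetry at 450 nm.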

In the case of `Cl.O=C1c2ccccc2C(=O)c2c1cccc2-c1cnn(C2CCNCC2)c1`, the Activity (RKO [1]) is reported as 8.2%, the Activity (RKO [2]) is reported as 49% and the IC50 (Cytochrome P450 2C9) is reported as greater than 50 µM. The Activity (HCT-116 [3]) was 23.9%, the Activity (RKO [4]) was 21.6% and the Activity (HCT-116 [5]) was 49.4%. The Activity (RKO [6]) was 19.2%, the Activity (RKO [7]) was 5.07% and the AUC(0-t) [8] was 7020 ng·h/mL. The Activity (HCT-116 [9]) was 77.9%, the remaining at 0.5 h [10] was 67.8% and the IC50 (Cytochrome P450 2C19) was 42.4 µM. The half-life at 1 µM [11] was greater than 1 h, the Activity (RKO [12]) was 46.7% and the inhibition (Mast cell) was “Dose-dependent effect”. For the same compound, the Activity (RKO [13]) was 0.89%, the Activity [14] was “Dose-dependent effect” and the IC50 (Cytochrome P450 1A2) was 16.3 µM. It also gave an IC50 [15] of 0.084 µM, a half-life [16] of 21.6 h and an Activity (HCT-116 [17]) of 14.4%. It also gave an Activity (HCT-116 [18]) of 11.2%, an Activity (HCT-116 [19]) of 5.3% and an AUC(0-inf) [20] of 18500 ng·h/mL. It also gave an Activity (RKO [21]) of 36.7%, an IC50 (HFL1) of 36.5 µM and an Activity (RKO [22]) of 91.1%. The Activity (HCT-116 [23]) was 41.6%, the Activity (HCT-116 [24]) was 4.1% and the Activity (HCT-116 [25]) was “Active”.
